The target in experiment [1] is Programmed cell death protein 1/Programmed cell death 1 ligand 1 (Homo sapiens, UniProt Q15116+Q9NZQ7). Briefly: Inhibition of C-terminal his tagged human PD-1/human Fc tagged PDL-1 interaction expressed in HEK293 cells incubated for 2 hrs AlphaScreen assay. Format: cell-based. A general note: Alpha assays give light when donor and acceptor beads are brought close together.

Experiment [2] deals with Angiotensin-converting enzyme 2 (Homo sapiens, UniProt Q9BYF1). Briefly: Inhibition of his-tagged SARS-COV2 S-RBD binding to C-terminal Fc-tagged human ACE2 expressed in HEK293 cells incubated for 2 hrs by Alphascreen assay. It counts as cell-based. The procedure, abridged: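 ACE2-Fc (2 nM) with His-tagged spike RBD, Wuhan variant (5 nM), plus protein A acceptor and nickel chelate donor beads (5 μg/mL each), in 20 mM Tris pH 7.4, 150 mM KCl, 0.05% CHAPS. Compounds added from 100× DMSO dilutions, in duplicate. 2 h at room temperature, then luminescence read. 100% = signal without RBD; 0% = both proteins plus DMSO.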
Sequence of Angiotensin-converting enzyme 2 (Q9BYF1 whole entry): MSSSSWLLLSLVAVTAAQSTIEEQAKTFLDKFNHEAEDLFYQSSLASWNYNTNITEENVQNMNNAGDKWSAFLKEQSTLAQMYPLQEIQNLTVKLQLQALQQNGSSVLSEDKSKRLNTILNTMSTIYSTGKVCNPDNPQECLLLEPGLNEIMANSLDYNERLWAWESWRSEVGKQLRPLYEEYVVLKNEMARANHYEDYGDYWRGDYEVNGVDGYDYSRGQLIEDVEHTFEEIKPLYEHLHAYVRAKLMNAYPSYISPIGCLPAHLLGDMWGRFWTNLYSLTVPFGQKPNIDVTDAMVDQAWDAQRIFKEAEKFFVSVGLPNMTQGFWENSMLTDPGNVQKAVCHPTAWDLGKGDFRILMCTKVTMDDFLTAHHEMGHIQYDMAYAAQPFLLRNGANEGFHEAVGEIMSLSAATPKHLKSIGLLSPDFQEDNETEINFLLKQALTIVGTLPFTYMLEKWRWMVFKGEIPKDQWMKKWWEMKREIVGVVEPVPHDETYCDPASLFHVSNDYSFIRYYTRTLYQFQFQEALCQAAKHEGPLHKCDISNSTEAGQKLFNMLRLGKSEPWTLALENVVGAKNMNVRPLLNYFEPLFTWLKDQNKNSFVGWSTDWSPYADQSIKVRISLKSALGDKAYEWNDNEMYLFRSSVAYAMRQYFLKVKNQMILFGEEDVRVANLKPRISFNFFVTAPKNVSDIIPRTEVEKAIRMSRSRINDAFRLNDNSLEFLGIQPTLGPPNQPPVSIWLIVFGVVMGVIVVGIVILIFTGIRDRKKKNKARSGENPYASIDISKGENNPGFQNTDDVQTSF

The next experiment is filed under the species Homo sapiens. Briefly: Selectivity index, ratio of IC50 for his tagged human PD-1/human Fc tagged PDL-1 interaction to IC50 for his-tagged FC tagged SARS-COV2 S-RBD binding to ACE2 (unknown origin).

As usually defined, the IC50 is the concentration that gives 50% inhibition. Low values mean inhibition by little substance, high ones a need for much substance.

Sequence of Programmed cell death protein 1/Programmed cell death 1 ligand 1 (Q15116 whole entry): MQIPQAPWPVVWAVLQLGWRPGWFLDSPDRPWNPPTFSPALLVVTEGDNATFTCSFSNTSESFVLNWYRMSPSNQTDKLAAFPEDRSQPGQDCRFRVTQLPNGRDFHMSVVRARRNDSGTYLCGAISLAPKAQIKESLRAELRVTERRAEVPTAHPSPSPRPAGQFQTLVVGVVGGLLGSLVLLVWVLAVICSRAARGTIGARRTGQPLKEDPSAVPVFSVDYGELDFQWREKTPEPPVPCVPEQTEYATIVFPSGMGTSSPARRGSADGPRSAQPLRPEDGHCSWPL
Sequence of Programmed cell death protein 1/Programmed cell death 1 ligand 1 (Q9NZQ7 whole entry): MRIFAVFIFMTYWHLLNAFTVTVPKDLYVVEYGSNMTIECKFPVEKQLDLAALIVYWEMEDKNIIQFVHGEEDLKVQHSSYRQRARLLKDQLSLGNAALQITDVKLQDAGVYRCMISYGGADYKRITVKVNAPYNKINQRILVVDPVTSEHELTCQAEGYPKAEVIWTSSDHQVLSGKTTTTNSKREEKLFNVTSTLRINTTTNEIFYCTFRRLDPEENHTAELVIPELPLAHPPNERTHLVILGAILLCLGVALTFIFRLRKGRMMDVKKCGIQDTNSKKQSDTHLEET

Consider `COc1cc(OC(C)=O)cc2c1OC(C)(CCC1=C(C)CCCC1(C)C)C=C2` (configuration not stated), for which the IC50 in experiment [1] came out at 66 µM; in experiment [2], 63 µM. Besides, the Ratio IC50 in the experiment listed under Homo sapiens turned out to be 1.
On the same counts, the results for `COc1cc(O)c(-c2c(O)cc(OC)c3c2C=C[C@](C)(CCC2=C(C)CCCC2(C)C)O3)c2c1O[C@](C)(CCC1=C(C)CCCC1(C)C)C=C2` are 6 µM, 1 µM and 5.9.
With `COc1cc(OC(C)=O)c(-c2c(OC(C)=O)cc(OC)c3c2C=C[C@@](C)(CCC2=C(C)CCCC2(C)C)O3)c2c1O[C@](C)(CCC1=C(C)CCCC1(C)C)C=C2`, the figures for the IC50 in experiment [1] and in experiment [2] were over 50 µM and 65 µM, respectively.
For `COc1cc(OC(C)=O)c(-c2c(OC(C)=O)cc(OC)c3c2C=C[C@](C)(CCC2=C(C)CCCC2(C)C)O3)c2c1O[C@](C)(CCC1=C(C)CCCC1(C)C)C=C2`, the half-inhibitory concentration (IC50) in experiment [1] stood at 37 µM; in experiment [2], 7.3 µM. In the experiment filed under Homo sapiens, the Ratio IC50 turned out to be 5.
`Oc1ccc([C@@H]2c3c(O)cc(O)cc3[C@@H]3c4c(cc(O)cc4[C@H]2[C@@H]2c4cc(O)cc5c4[C@@H](c4cc(O)cc(O)c4[C@H]2c2ccc(O)cc2)[C@H](c2ccc(O)cc2)O5)O[C@H]3c2ccc(O)cc2)cc1` displayed a half-maximal inhibitory concentration (IC50) in experiment [2] of 0.25 µM.

These data come from ChEMBL document CHEMBL5252557.
